Assay results reported in ChEMBL document CHEMBL4715796, “Discovery of Chromane Containing Hepatitis C Virus (HCV) NS5A Inhibitors with Improved Potency against Resistance-Associated Variants” (J Med Chem, 2016).
Where a chain is given by its changes, count along the chain named.

Tests used:
[1] = Selectivity ratio of EC90 for inhibition of NS5A in Hepatitis C virus subtype 3a infected in human HuH7 cells assessed as reduction in viral to EC90 for inhibition of NS5A in Hepatitis C virus subtype 1a; type: cell-based
[2] = Selectivity ratio of EC90 for inhibition of NS5A in Hepatitis C virus subtype 2b infected in human HuH7 cells assessed as reduction in viral to EC90 for inhibition of NS5A in Hepatitis C virus subtype 1a; type: cell-based
[3] = Selectivity ratio of EC90 for inhibition of NS5A in Hepatitis C virus subtype 1b infected in human HuH7 cells assessed as reduction in viral to EC90 for inhibition of NS5A in Hepatitis C virus subtype 1a; type: cell-based
Outline: (§1)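 Fold shift calculated against the GT1a EC90, using EC90 values from the luciferase replicon assay in Huh7-derived cells.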

[4] = tested on: Nonstructural protein 5A (Hepatitis C virus), Q5L478 [UNDEFINED MUTATION]; experiment: Inhibition of NS5A L31V mutant in Hepatitis C virus subtype 1b
Outline: (§2)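 NS5A resistance variants engineered into GT1a-H77 or GT1b-Con1 replicons. Each variant replicon is transfected transiently by electroporation into a Huh7-derived cell line. Percent inhibition is taken from the drop in luciferase signal at each compound concentration, and EC90 is calculated from these. Values are means of at least two experiments.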

[5] = tested on: T1, Nonstructural protein 5A (Hepatitis C virus), Q5L478 [Y93N]; experiment: Inhibition of NS5A Y93N mutant in Hepatitis C virus subtype 1a; outline: as §2
T1 sequence (whole entry): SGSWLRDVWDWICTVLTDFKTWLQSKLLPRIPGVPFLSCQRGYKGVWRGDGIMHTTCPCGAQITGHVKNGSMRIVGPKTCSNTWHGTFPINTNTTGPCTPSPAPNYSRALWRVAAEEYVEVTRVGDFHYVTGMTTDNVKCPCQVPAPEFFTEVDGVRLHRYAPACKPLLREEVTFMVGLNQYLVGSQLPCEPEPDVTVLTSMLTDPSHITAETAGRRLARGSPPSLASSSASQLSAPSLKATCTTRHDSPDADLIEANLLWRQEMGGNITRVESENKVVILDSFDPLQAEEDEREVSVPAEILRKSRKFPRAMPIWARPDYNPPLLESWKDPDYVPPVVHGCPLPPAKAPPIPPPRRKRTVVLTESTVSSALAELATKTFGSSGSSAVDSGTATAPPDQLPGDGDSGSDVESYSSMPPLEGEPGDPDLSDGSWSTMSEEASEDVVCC

[6] = tested on: T2, Nonstructural protein 5A (Hepatitis C virus), Q5L478 [Y93H]; experiment: Inhibition of NS5A Y93H mutant in Hepatitis C virus subtype 1b; outline: as §2
T2 sequence (whole entry): T1 sequence (whole entry) with N93H

[7] = tested on: Nonstructural protein 5A (Hepatitis C virus), Q5L478 [UNDEFINED MUTATION]; experiment: Inhibition of NS5A Q30R mutant in Hepatitis C virus subtype 1a; outline: as §2
[8] = tested on: Hepatitis C virus subtype 1a; experiment: Inhibition of NS5A Q30D mutant in Hepatitis C virus subtype 1a; outline: as §2
[9] = tested on: Nonstructural protein 5A (Hepatitis C virus), Q5L478 [UNDEFINED MUTATION]; experiment: Inhibition of NS5A L31V mutant in Hepatitis C virus subtype 1a infected in human HuH7 cells assessed as reduction in viral replication by luciferase reporter gene assay; type: cell-based; conditions: Huh-7; outline: as §2
Huh-7 [10] = experiment: Inhibition of NS5A in Hepatitis C virus subtype 4a infected in human HuH7 cells assessed as reduction in viral replication by luciferase reporter gene assay; type: cell-based
Outline: (§3)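 Transient replicon assay with GT1a-H77, GT1b-Con1 or chimeric replicons, electroporated into a Huh7-derived cell line. Percent inhibition of replication, read as a drop in luciferase signal, was calculated at each concentration to give EC90. Values are means of at least two experiments.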

Huh-7 [11] = experiment: Inhibition of NS5A in Hepatitis C virus subtype 3a infected in human HuH7 cells assessed as reduction in viral replication by luciferase reporter gene assay; type: cell-based; outline: as §3
Huh-7 [12] = experiment: Inhibition of NS5A in Hepatitis C virus subtype 2b infected in human HuH7 cells assessed as reduction in viral replication by luciferase reporter gene assay; type: cell-based; outline: as §3
Huh-7 [13] = experiment: Inhibition of NS5A in Hepatitis C virus subtype 1b infected in human HuH7 cells assessed as reduction in viral replication by luciferase reporter gene assay; type: cell-based; outline: as §3
Huh-7 [14] = experiment: Inhibition of NS5A in Hepatitis C virus subtype 1a infected in human HuH7 cells assessed as reduction in viral replication by luciferase reporter gene assay; type: cell-based; outline: as §3
[15] = Selectivity ratio of EC90 for inhibition of NS5A L31V mutant in Hepatitis C virus subtype 1b to EC90 for Selectivity ratio of EC90 for inhibition of NS5A in Hepatitis C virus subtype 1a
Outline: (§4)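 Fold shift is calculated against the GT1a EC90. The variant EC90 comes from a transient replicon assay: the NS5A variant is introduced into a GT1a-H77 or GT1b-Con1 replicon and electroporated into Huh7-derived cells. The read-out is reduced luciferase signal. EC90s are means of at least two experiments.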

[16] = Selectivity ratio of EC90 for inhibition of NS5A Y93H mutant in Hepatitis C virus subtype 1b to EC90 for Selectivity ratio of EC90 for inhibition of NS5A in Hepatitis C virus subtype 1a; outline: as §4
[17] = tested on: Hepatitis C virus subtype 1a; experiment: Selectivity ratio of EC90 for inhibition of NS5A Y93N mutant in Hepatitis C virus subtype 1a to EC90 for Selectivity ratio of EC90 for inhibition of NS5A in Hepatitis C virus subtype 1a; outline: as §4
[18] = tested on: Hepatitis C virus subtype 1a; experiment: Selectivity ratio of EC90 for inhibition of NS5A R155K V36 mutant in Hepatitis C virus subtype 1a to EC90 for Selectivity ratio of EC90 for inhibition of NS5A in Hepatitis C virus subtype 1a
[19] = tested on: Hepatitis C virus subtype 1a; experiment: Selectivity ratio of EC90 for inhibition of NS5A R155K mutant in Hepatitis C virus subtype 1a to EC90 for Selectivity ratio of EC90 for inhibition of NS5A in Hepatitis C virus subtype 1a
[20] = tested on: Hepatitis C virus subtype 1a; experiment: Selectivity ratio of EC90 for inhibition of NS5A Q30D mutant in Hepatitis C virus subtype 1a to EC90 for Selectivity ratio of EC90 for inhibition of NS5A in Hepatitis C virus subtype 1a; outline: as §4
[21] = tested on: Hepatitis C virus subtype 1a; experiment: Selectivity ratio of EC90 for inhibition of NS5A Q30R mutant in Hepatitis C virus subtype 1a to EC90 for Selectivity ratio of EC90 for inhibition of NS5A in Hepatitis C virus subtype 1a; outline: as §4
[22] = Selectivity ratio of EC90 for inhibition of NS5A L31V mutant in Hepatitis C virus subtype 1a infected in human HuH7 cells assessed as reduction in viral to EC90 for inhibition of NS5A in Hepatitis C virus subtype 1a; type: cell-based; outline: as §4
[23] = Selectivity ratio of EC90 for inhibition of NS5A Y93H mutant in Hepatitis C virus subtype 1a infected in human HuH7 cells assessed as reduction in viral to EC90 for inhibition of NS5A in Hepatitis C virus subtype 1a; type: cell-based; outline: as §4
[24] = Selectivity ratio of EC90 for inhibition of NS5A in Hepatitis C virus subtype 4a infected in human HuH7 cells assessed as reduction in viral to EC90 for inhibition of NS5A in Hepatitis C virus subtype 1a; type: cell-based; outline: as §1
[25] = tested on: Hepatitis C virus subtype 1b; experiment: Inhibition of NS3 D168Y mutant in Hepatitis C virus subtype 1b
[26] = tested on: Hepatitis C virus subtype 1a; experiment: Inhibition of NS3 R155K mutant in Hepatitis C virus subtype 1a
[27] = tested on: Hepatitis C virus subtype 1a; experiment: Inhibition of NS3 R155K/V36M mutant in Hepatitis C virus subtype 1a
[28] = Selectivity ratio of EC90 for inhibition of NS3 D168Y mutant in Hepatitis C virus subtype 1b to EC90 for Selectivity ratio of EC90 for inhibition of NS5A in Hepatitis C virus subtype 1a

Question: With COC(=O)N[C@H](C(=O)N1CCC[C@H]1c1ncc(-c2cc(F)c3c(c2)OC(c2ccc4c(c2)OCCC4)n2c-3cc3cc(-c4cnc([C@@H]5CCCN5C(=O)[C@@H](NC(=O)OC)C(C)C)[nH]4)ccc32)[nH]1)C(C)C (stereo partly drawn) as the compound, how does the Selectivity ratio [1] read?
Answer: The Selectivity ratio was 3.

Question: And the Selectivity ratio [2]?
Answer: Its Selectivity ratio is 100.

Question: And the Selectivity ratio [3]?
Answer: The Selectivity ratio was 1.

Question: And the EC90 [4]?
Answer: Its EC90 is 5 pM.

Question: What about the EC90 [5] of the same compound?
Answer: Its EC90 is 0.2 nM.

Question: What about the EC90 [6] of the same compound?
Answer: The EC90 was 0.07 nM.

Question: And the EC90 [7]?
Answer: Its EC90 is 0.02 nM.

Question: What about the EC90 [8] of the same compound?
Answer: The EC90 was 0.9 nM.

Question: What about the EC90 [9] of the same compound?
Answer: Its EC90 is 0.02 nM.

Question: What about the EC90 (Huh-7 [10]) of the same compound?
Answer: Its EC90 is 2 pM.

Question: What about the EC90 (Huh-7 [11]) of the same compound?
Answer: The EC90 was 0.01 nM.

Question: What about the EC90 (Huh-7 [12]) of the same compound?
Answer: Its EC90 is 0.3 nM.

Question: What about the EC90 (Huh-7 [13]) of the same compound?
Answer: Its EC90 is 3 pM.

Question: And the EC90 (Huh-7 [14])?
Answer: The EC90 was 3 pM.

Question: And the Selectivity ratio [15]?
Answer: The Selectivity ratio was 2.

Question: And the Selectivity ratio [16]?
Answer: The Selectivity ratio was 23.

Question: And the Selectivity ratio [17]?
Answer: The Selectivity ratio was 67.

Question: And the Selectivity ratio [18]?
Answer: The Selectivity ratio was 1.

Question: What about the Selectivity ratio [19] of the same compound?
Answer: Its Selectivity ratio is 1.

Question: What about the Selectivity ratio [20] of the same compound?
Answer: Its Selectivity ratio is 300.

Question: What about the Selectivity ratio [21] of the same compound?
Answer: Its Selectivity ratio is 7.

Question: And the Selectivity ratio [22]?
Answer: Its Selectivity ratio is 7.

Question: And the Selectivity ratio [23]?
Answer: The Selectivity ratio was 167.

Question: And the Selectivity ratio [24]?
Answer: The Selectivity ratio was 1.

Question: What about the EC90 [25] of the same compound?
Answer: The EC90 was 2 pM.

Question: And the EC90 [26]?
Answer: The EC90 was 0.1 pM.

Question: And the EC90 [27]?
Answer: The EC90 was 1 pM.

Question: And the Selectivity ratio [28]?
Answer: The Selectivity ratio was 1.
